Measurements reported in ChEMBL document CHEMBL4004871, “Impact of androstane A- and D-ring inversion on 17β-hydroxysteroid dehydrogenase type 3 inhibitory activity, androgenic effect and metabolic stability” (Bioorg Med Chem, 2017).
pIC50: −log10 of the molar value. The source made the active and inactive calls. No cut-off for these calls is given here.

What was measured:
[1] = target: T1, 17-beta-hydroxysteroid dehydrogenase type 3 (Homo sapiens) (UniProt P37058); assay: Inhibition of 17-beta-HSD3 (unknown origin) expressed in human LNCaP cells using [14C]-4-androstene-3,17-dione as substrate assessed as reduction of [14C]-testosterone level at 0.1 to 1 uM after 1 hr by TLC method; format: cell-based
T1 sequence (whole entry): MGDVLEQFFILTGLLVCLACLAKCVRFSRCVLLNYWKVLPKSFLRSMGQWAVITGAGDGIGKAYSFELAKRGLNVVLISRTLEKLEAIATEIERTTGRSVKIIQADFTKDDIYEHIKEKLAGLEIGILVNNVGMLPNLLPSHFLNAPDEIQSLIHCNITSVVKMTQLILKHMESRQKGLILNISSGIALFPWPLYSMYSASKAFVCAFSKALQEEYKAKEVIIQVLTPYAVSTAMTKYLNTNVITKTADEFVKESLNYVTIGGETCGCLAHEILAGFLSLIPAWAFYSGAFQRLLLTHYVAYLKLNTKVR
Outline: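 LNCaP cells stably transfected with 17β-HSD3, grown in RPMI-1640 with 10% FBS and hygromycin; hygromycin omitted for assay. 10,000 cells/well plated, incubated 2 days, then 15 nM [14C]-4-androstene-3,17-dione added with inhibitor in DMSO (final 0.05%).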

[2] = Metabolic stability in human liver microsomes assessed as parent compound remaining at 10 uM after 1 hr by HPLC-MS analysis; format: ADME, microsome; conditions: read-out: Stability
Outline: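 Human liver microsomes (40 μg) were incubated with 10 μM substrate for 1 h at 37 °C, with or without 10 mM NADPH, in 50 mM Tris plus 10 mM MgCl₂. MeOH-quenched, centrifuged supernatants from 2 assays pooled for HPLC-MS with UV at 190 nm. % remaining = AUC with NADPH / AUC without NADPH × 100; mean of 4 independent experiments.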

Androgen receptor [3] = target: T2, Androgen receptor (Homo sapiens, UniProt P10275); assay: Androgenic activity at AR in human LAPC4 cells assessed as cell growth at 1 uM after 3 days by MTS method relative to control; format: cell-based; conditions: 72 h
T2 sequence (P10275 whole entry): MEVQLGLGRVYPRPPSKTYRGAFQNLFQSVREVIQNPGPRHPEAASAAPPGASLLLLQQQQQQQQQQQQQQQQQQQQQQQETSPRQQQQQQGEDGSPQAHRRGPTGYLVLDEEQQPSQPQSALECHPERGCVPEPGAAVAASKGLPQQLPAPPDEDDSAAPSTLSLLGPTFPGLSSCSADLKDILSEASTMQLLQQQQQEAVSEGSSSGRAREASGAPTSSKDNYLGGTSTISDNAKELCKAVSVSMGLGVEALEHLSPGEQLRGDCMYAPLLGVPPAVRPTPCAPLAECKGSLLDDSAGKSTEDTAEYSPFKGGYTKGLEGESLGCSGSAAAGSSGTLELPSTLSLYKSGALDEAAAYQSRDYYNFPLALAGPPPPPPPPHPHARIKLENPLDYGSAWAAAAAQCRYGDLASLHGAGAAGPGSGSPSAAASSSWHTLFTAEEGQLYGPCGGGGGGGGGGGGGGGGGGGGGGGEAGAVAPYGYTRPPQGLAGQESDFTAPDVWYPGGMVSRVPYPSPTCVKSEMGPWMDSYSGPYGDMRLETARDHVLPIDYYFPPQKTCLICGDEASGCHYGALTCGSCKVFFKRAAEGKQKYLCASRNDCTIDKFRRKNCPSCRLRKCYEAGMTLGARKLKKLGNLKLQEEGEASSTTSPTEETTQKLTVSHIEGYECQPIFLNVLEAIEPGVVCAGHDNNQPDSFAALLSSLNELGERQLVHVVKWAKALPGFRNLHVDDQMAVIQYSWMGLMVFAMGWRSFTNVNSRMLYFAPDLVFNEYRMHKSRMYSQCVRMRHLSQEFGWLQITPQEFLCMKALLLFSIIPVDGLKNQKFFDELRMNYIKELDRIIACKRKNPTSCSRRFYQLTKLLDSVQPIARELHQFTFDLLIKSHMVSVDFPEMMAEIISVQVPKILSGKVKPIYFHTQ
Outline: (§1)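 LAPC-4 (AR+) cells, cultured in RPMI-1640 with FBS, L-glutamine and insulin, were switched to medium with 5% dextran-coated charcoal treated FBS. 10,000 cells/well, triplicate, were pre-incubated 24 h at 37 °C, then given compound diluted from DMSO stock for 3 days; vehicle DMSO controls. Growth read by MTS, expressed as % proliferation minus basal 100%.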

[4] = target: T3, 17-beta-hydroxysteroid dehydrogenase type 3 (Homo sapiens, UniProt P37058); assay: Inhibition of 17-beta-HSD3 (unknown origin) expressed in human LNCaP cells using [14C]-4-androstene-3,17-dione as substrate assessed as reduction of [14C]-testosterone level after 1 hr by TLC method
T3 sequence (P37058 whole entry): T1 sequence (whole entry)

Androgen receptor [5] = target: T2, Androgen receptor; assay: Androgenic activity at AR in human LAPC4 cells assessed as cell growth at 0.1 uM after 3 days by MTS method relative to control; format: cell-based; conditions: 72 h; outline: as §1
Androgen receptor [6] = target: T2, Androgen receptor; assay: Androgenic activity at AR in human LAPC4 cells assessed as cell growth at 0.5 uM after 3 days by MTS method relative to control; format: cell-based; conditions: 72 h; outline: as §1

With `C[C@]12CC[C@H](O)C[C@H]1CC[C@@H]1[C@@H]2CC[C@@]2(C)C(=O)CC[C@@H]12` the inhibition [1] was “inactive”.
In the case of `C[C@@H]1CN(S(=O)(=O)c2ccccc2C(F)(F)F)[C@@H](C)CN1C` (relative stereo), the inhibition [1] was “inactive”.
In the case of `C[C@]12CC[C@@H](O)C[C@@H]1CC[C@@H]1[C@@H]2CC[C@@]2(C)C(=O)CC[C@@H]12`, the inhibition [1] was “inactive”.
Work on `C[C@@H]1CN(S(=O)(=O)c2ccccc2C(F)(F)F)[C@@H](C)CN1C[C@]1(O)CC[C@@]2(C)[C@H](CC[C@@H]3[C@@H]2CC[C@@]2(C)C(=O)CC[C@@H]32)C1` yielded a remaining at 1 h, 10 µM [2] of 16.6%, an Activity (Androgen receptor [3]) of 28.2% and a pIC50 [4] of 6.82. It also gave an Activity (Androgen receptor [5]) of 87.2% and an Activity (Androgen receptor [6]) of 72.3%.
In the case of `C[C@@H]1CN(S(=O)(=O)c2ccccc2C(F)(F)F)[C@@H](C)CN1C[C@@]1(O)CC[C@@]2(C)[C@@H](CC[C@@H]3[C@@H]2CC[C@]2(C)C(=O)CC[C@@H]32)C1`, the Activity (Androgen receptor [3]) was 33%, the pIC50 [4] was 6.96 and the Activity (Androgen receptor [5]) was 96%. For the same molecule, the Activity (Androgen receptor [6]) was 48%.
`C[C@@H]1CN(S(=O)(=O)c2ccccc2C(F)(F)F)[C@@H](C)CN1C[C@@]1(O)CC[C@@]2(C)[C@@H](CC[C@@H]3[C@@H]2CC[C@@]2(C)C(=O)CC[C@@H]32)C1` gave a remaining at 1 h, 10 µM [2] of 29.4%, an Activity (Androgen receptor [3]) of 51% and a pIC50 [4] of 5.96. The Activity (Androgen receptor [5]) was 76.3% and the Activity (Androgen receptor [6]) was 61.6%.
